Data taken from ChEMBL document CHEMBL4715736, “Identification of anticancer agents based on the thieno[2,3-b]pyridine and 1H-pyrazole molecular scaffolds” (2016).

How the values were obtained:
Assay type in all cases: functional
NCI-H322M [1] = assay: Growth inhibition of human NCI-H322M cells incubated for 48 hrs by sulforhodamine B assay; conditions: for CC50: read-out: LC50 (the source's name)
Procedure, shortened: (§1)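 NCI60 panel at the NCI Developmental Therapeutics Program. Only compounds active in the 10 µM screen went to dose-response testing. GI50, the concentration giving 50% of maximal inhibition of proliferation, and TGI, the concentration giving total growth inhibition, were derived from the dose-response curves.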

T47D = assay: Growth inhibition of human T47D cells assessed as cell growth at 0.01 uM incubated for 48 hrs by sulforhodamine B assay relative to control; conditions: read-out: Activity
M14 = assay: Growth inhibition of human M14 cells assessed as cell growth at 1 uM incubated for 48 hrs by sulforhodamine B assay relative to control; conditions: read-out: Activity
CCRF-CEM = assay: Growth inhibition of human CCRF-CEM cells assessed as cell growth at 0.1 uM incubated for 48 hrs by sulforhodamine B assay relative to control; conditions: read-out: Activity
Procedure, shortened: (§2)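 NCI Developmental Therapeutics Program NCI60 panel. Compounds that were active in the 10 µM one-dose screen went on to dose–response testing. Growth at each concentration is expressed relative to untreated control (100%). GI50 (concentration giving 50% of maximal inhibition of proliferation) and TGI (concentration giving total growth inhibition) were derived from the curves.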

MCF7 = assay: Growth inhibition of human MCF7 cells assessed as cell growth at 0.01 uM incubated for 48 hrs by sulforhodamine B assay relative to control; conditions: read-out: Activity
LOX IMVI = assay: Growth inhibition of human LOX IMVI cells incubated for 48 hrs by sulforhodamine B assay; procedure, shortened: as §1
SNB-75 = assay: Growth inhibition of human SNB-75 cells assessed as cell growth at 0.01 uM incubated for 48 hrs by sulforhodamine B assay relative to control; conditions: read-out: Activity
HCT-116 [2] = assay: Growth inhibition of human HCT-116 cells assessed as cell growth at 100 uM incubated for 48 hrs by sulforhodamine B assay relative to control; conditions: read-out: Activity
PC-3 [3] = assay: Growth inhibition of human PC-3 cells incubated for 48 hrs by sulforhodamine B assay; conditions: for CC50: read-out: LC50 (the source's name)
Procedure, shortened: (§3)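 NCI DTP 60-line human tumour panel. Dose-response curves were run only for ligands active in the initial 10 µM screen. GI50 (concentration giving 50% of maximal inhibition of proliferation) and TGI (concentration giving total growth inhibition) were derived from these curves.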

HCT-116 [4] = assay: Growth inhibition of human HCT-116 cells assessed as cell growth at 0.1 uM incubated for 48 hrs by sulforhodamine B assay relative to control; conditions: read-out: Activity
MOLT-4 = assay: Growth inhibition of human MOLT-4 cells assessed as cell growth at 0.01 uM incubated for 48 hrs by sulforhodamine B assay relative to control; conditions: read-out: Activity
HOP-62 = assay: Growth inhibition of human HOP-62 cells assessed as cell growth at 100 uM incubated for 48 hrs by sulforhodamine B assay relative to control; conditions: read-out: Activity
UO-31 = assay: Growth inhibition of human UO-31 cells assessed as cell growth at 0.1 uM incubated for 48 hrs by sulforhodamine B assay relative to control; conditions: read-out: Activity
SK-MEL-5 = assay: Growth inhibition of human SK-MEL-5 cells assessed as cell growth at 0.1 uM incubated for 48 hrs by sulforhodamine B assay relative to control; conditions: read-out: Activity
NCI-H23 = assay: Growth inhibition of human NCI-H23 cells incubated for 48 hrs by sulforhodamine B assay; procedure, shortened: as §1
NCI-H322M [5] = assay: Growth inhibition of human NCI-H322M cells assessed as cell growth at 100 uM incubated for 48 hrs by sulforhodamine B assay relative to control; conditions: read-out: Activity
A549 = assay: Growth inhibition of human A549/ATCC cells assessed as cell growth at 0.1 uM incubated for 48 hrs by sulforhodamine B assay relative to control; conditions: read-out: Activity; procedure, shortened: as §2
SF-268 [6] = assay: Growth inhibition of human SF-268 cells assessed as cell growth at 1 uM incubated for 48 hrs by sulforhodamine B assay relative to control; conditions: read-out: Activity
BT-549 [7] = assay: Growth inhibition of human BT-549 cells incubated for 48 hrs by sulforhodamine B assay; conditions: for CC50: read-out: LC50 (the source's name); procedure, shortened: as §2
SK-OV-3 = assay: Growth inhibition of human SK-OV-3 cells assessed as cell growth at 100 uM incubated for 48 hrs by sulforhodamine B assay relative to control; conditions: read-out: Activity
PC-3 [8] = assay: Growth inhibition of human PC-3 cells assessed as cell growth at 0.01 uM incubated for 48 hrs by sulforhodamine B assay relative to control; conditions: read-out: Activity
786-0 = assay: Growth inhibition of human 786-0 cells assessed as cell growth at 0.01 uM incubated for 48 hrs by sulforhodamine B assay relative to control; conditions: read-out: Activity; procedure, shortened: as §2
Malme-3M [9] = assay: Growth inhibition of human Malme-3M cells assessed as cell growth at 1 uM incubated for 48 hrs by sulforhodamine B assay relative to control; conditions: read-out: Activity
COLO 205 [10] = assay: Growth inhibition of human COLO 205 cells assessed as cell growth at 0.1 uM incubated for 48 hrs by sulforhodamine B assay relative to control; conditions: read-out: Activity; procedure, shortened: as §2
Malme-3M [11] = assay: Growth inhibition of human Malme-3M cells assessed as cell growth at 0.01 uM incubated for 48 hrs by sulforhodamine B assay relative to control; conditions: read-out: Activity
NCI-H322M [12] = assay: Growth inhibition of human NCI-H322M cells assessed as cell growth at 0.1 uM incubated for 48 hrs by sulforhodamine B assay relative to control; conditions: read-out: Activity
BT-549 [13] = assay: Growth inhibition of human BT-549 cells assessed as cell growth at 1 uM incubated for 48 hrs by sulforhodamine B assay relative to control; conditions: read-out: Activity
CAKI-1 = assay: Growth inhibition of human CAKI-1 cells assessed as cell growth at 1 uM incubated for 48 hrs by sulforhodamine B assay relative to control; conditions: read-out: Activity; procedure, shortened: as §2
SR = assay: Growth inhibition of human SR cells incubated for 48 hrs by sulforhodamine B assay; procedure, shortened: as §3
COLO 205 [14] = assay: Growth inhibition of human COLO 205 cells incubated for 48 hrs by sulforhodamine B assay; procedure, shortened: as §2
SF-268 [15] = assay: Growth inhibition of human SF-268 cells assessed as cell growth at 100 uM incubated for 48 hrs by sulforhodamine B assay relative to control; conditions: read-out: Activity
A498 = assay: Growth inhibition of human A498 cells assessed as cell growth at 0.1 uM incubated for 48 hrs by sulforhodamine B assay relative to control; conditions: read-out: Activity; procedure, shortened: as §2
OVCAR-5 [16] = assay: Growth inhibition of human OVCAR-5 cells incubated for 48 hrs by sulforhodamine B assay; procedure, shortened: as §3
OVCAR-5 [17] = assay: Growth inhibition of human OVCAR-5 cells assessed as cell growth at 100 uM incubated for 48 hrs by sulforhodamine B assay relative to control; conditions: read-out: Activity
OVCAR-5 [18] = assay: Growth inhibition of human OVCAR-5 cells assessed as cell growth at 1 uM incubated for 48 hrs by sulforhodamine B assay relative to control; conditions: read-out: Activity

CN1CCc2nc3sc(C(N)=O)c(N)c3c(-c3cccs3)c2C1
GI50 (NCI-H322M [1]): 3.85 µM | TGI (NCI-H322M [1]): 88.5 µM | CC50 (NCI-H322M [1]): > 100 µM | growth at 0.01 µM (T47D): 97% | growth at 1 µM (M14): 115% | growth at 0.1 µM (CCRF-CEM): 107% | growth at 0.01 µM (MCF7): 98% | GI50 (LOX IMVI): 1.27 µM | LC50 (LOX IMVI): > 100 µM | TGI (LOX IMVI): > 100 µM | growth at 0.01 µM (SNB-75): 95% | growth at 100 µM (HCT-116 [2]): 3% | GI50 (PC-3 [3]): 4.58 µM | TGI (PC-3 [3]): > 100 µM | CC50 (PC-3 [3]): > 100 µM | growth at 0.1 µM (HCT-116 [4]): 102% | growth at 0.01 µM (MOLT-4): 99% | growth at 100 µM (HOP-62): 2% | growth at 0.1 µM (UO-31): 102% | growth at 0.1 µM (SK-MEL-5): 91% | GI50 (NCI-H23): 2.87 µM | LC50 (50% lethal concentration) (NCI-H23): > 100 µM | TGI (NCI-H23): 12.6 µM | growth at 100 µM (NCI-H322M [5]): -1% | growth at 0.1 µM (A549): 95% | growth at 1 µM (SF-268 [6]): 107% | GI50 (BT-549 [7]): 3.26 µM | TGI (BT-549 [7]): 35.5 µM | CC50 (BT-549 [7]): > 100 µM | growth at 100 µM (SK-OV-3): 17% | growth at 0.01 µM (PC-3 [8]): 105% | growth at 0.01 µM (786-0): 95% | growth at 1 µM (Malme-3M [9]): 131% | growth at 0.1 µM (COLO 205 [10]): 103% | growth at 0.01 µM (Malme-3M [11]): 104% | growth at 0.1 µM (NCI-H322M [12]): 102% | growth at 1 µM (BT-549 [13]): 92% | growth at 1 µM (CAKI-1): 82% | GI50 (SR): 1.8 µM | LC50 (SR): > 100 µM | TGI (SR): 7.31 µM | GI50 (COLO 205 [14]): 1.43 µM | LC50 (concentration killing 50% of cells) (COLO 205 [14]): 9.35 µM | TGI (COLO 205 [14]): 3.66 µM | growth at 100 µM (SF-268 [15]): 2% | growth at 0.1 µM (A498): 111%

Cc1cccc(NC(=O)c2sc3nc4c(cc3c2N)C(=O)CCC4)c1
TGI (NCI-H322M [1]): > 100 µM | CC50 (NCI-H322M [1]): > 100 µM | TGI (OVCAR-5 [16]): ≥ 100 µM | CC50 (OVCAR-5 [16]; read-out: LC50 (the source's name)): > 100 µM | growth at 0.01 µM (T47D): 79% | growth at 100 µM (OVCAR-5 [17]): -20% | growth at 1 µM (M14): 11% | growth at 0.1 µM (CCRF-CEM): 90% | growth at 1 µM (OVCAR-5 [18]): 44% | growth at 0.01 µM (MCF7): 86% | GI50 (LOX IMVI): 0.0118 µM | LC50 (LOX IMVI): > 100 µM | TGI (LOX IMVI): ≥ 100 µM | growth at 0.01 µM (SNB-75): 80% | growth at 100 µM (HCT-116 [2]): 10% | GI50 (PC-3 [3]): 0.393 µM | TGI (PC-3 [3]): ≥ 100 µM | CC50 (PC-3 [3]): > 100 µM | growth at 0.1 µM (HCT-116 [4]): 68% | growth at 0.01 µM (MOLT-4): 97% | growth at 100 µM (HOP-62): 1% | growth at 0.1 µM (UO-31): 81% | growth at 0.1 µM (SK-MEL-5): 44% | GI50 (NCI-H23): 0.481 µM | LC50 (50% lethal concentration) (NCI-H23): > 100 µM | TGI (NCI-H23): ≥ 100 µM | growth at 100 µM (NCI-H322M [5]): -22% | growth at 0.1 µM (A549): 78% | growth at 1 µM (SF-268 [6]): 54% | TGI (BT-549 [7]): ≥ 100 µM | CC50 (BT-549 [7]): > 100 µM | growth at 100 µM (SK-OV-3): -16% | growth at 0.01 µM (PC-3 [8]): 95% | growth at 0.01 µM (786-0): 88% | growth at 1 µM (Malme-3M [9]): 36% | growth at 0.1 µM (COLO 205 [10]): 78% | growth at 0.01 µM (Malme-3M [11]): 91% | growth at 0.1 µM (NCI-H322M [12]): 84% | growth at 1 µM (BT-549 [13]): 46% | growth at 1 µM (CAKI-1): 30% | GI50 (COLO 205 [14]): 0.197 µM | LC50 (concentration killing 50% of cells) (COLO 205 [14]): > 100 µM | TGI (COLO 205 [14]): ≥ 100 µM | growth at 100 µM (SF-268 [15]): -12% | growth at 0.1 µM (A498): 32%
